Measurements: article PMC11455733 (Drugs in R&D, 2024)

Columns and labels:
[1] = 10-day daily IP administration, body weight; assay type: in vivo, C57BL/6 mice
In short: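 Body weights were recorded daily and again on day 11, before euthanasia. Mice were C57BL/6 of both sexes (7–12 weeks; n = 8 per group, equal males and females), with sex data combined. Dosing was IP once daily for 10 days with vehicle (DMSO diluted 10%/90% vol/vol in 0.5% Methocel/0.9% NaCl) or test compound. Groups were compared by ANOVA followed by unpaired t test.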

[2] = system: IL-1β, IL-6, and TNFα in total lung homogenates; assay: 10-day daily IP administration, lung cytokines by ELISA; assay type: in vivo, C57BL/6 mice; conditions: 20.0 mg/kg IP daily for 10 days, day 11, vs vehicle
In short: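 On day 11, IL-1β, IL-6 and TNFα were measured by mouse ELISA kits in total lung homogenates. Mice were C57BL/6 of both sexes (7–12 weeks; n = 8 per group), given daily IP vehicle (DMSO/0.5% Methocel in 0.9% NaCl, 10%/90% vol/vol) or test compound for 10 days. Analysis was ANOVA followed by unpaired t test.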

[3] = system: Col1a1 and Fn mRNA in total lung RNA; assay: 10-day daily IP administration, lung extracellular matrix mRNA by qPCR; assay type: in vivo, C57BL/6 mice; conditions: 20.0 mg/kg IP daily for 10 days, day 11, vs vehicle
In short: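 Lung tissue was taken on day 11, after 10 days of daily IP vehicle (DMSO/0.5% Methocel-saline) or test compound in male and female C57BL/6 mice (n = 8 per group). Tissue was lysed and RNA purified with genomic DNA removal. cDNA was made with oligo(dT) plus random hexamers, then SYBR green real-time PCR was run. Col1a1 and Fn were expressed as ratios to B2M.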

[4] = 10-day daily IP administration, serum chemistry; assay type: in vivo, C57BL/6 mice; conditions: 20.0 mg/kg IP daily for 10 days, day 11, vs vehicle
In short: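 Serum was prepared from postmortem blood on day 11 and analysed on a chemistry analyser per the manufacturer's instructions. Mice were C57BL/6 of both sexes (7–12 weeks; n = 8 per group), dosed IP daily for 10 days with vehicle (DMSO/0.5% Methocel in 0.9% NaCl, 10%/90% vol/vol) or test compound. Analysis was ANOVA, then unpaired t test.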

[5] = 10-day daily IP administration, complete blood count; assay type: in vivo, C57BL/6 mice; conditions: 20.0 mg/kg IP daily for 10 days, day 11, vs vehicle
In short: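 Blood was collected postmortem on day 11 and run on a veterinary haematology analyser for complete blood count. Mice were male and female C57BL/6 (7–12 weeks; n = 8 per group), dosed IP daily for 10 days with vehicle (DMSO/0.5% Methocel in saline, 10%/90% vol/vol) or test compound. Analysis was ANOVA, then unpaired Student t test.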

[6] = system: lung, liver, and kidney; assay: 10-day daily IP administration, H&E histology scoring; assay type: in vivo, C57BL/6 mice; conditions: 20.0 mg/kg IP daily for 10 days, all parameters
In short: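 Male and female C57BL/6 mice (7–12 weeks; n = 8 per group, equal sexes) got IP vehicle (DMSO then 0.5% Methocel in 0.9% NaCl, 10%/90% vol/vol) or test compound daily from day 0 for 10 days. On day 11, organs were fixed in 10% neutral formalin and paraffin-embedded. 5 μm H&E sections were graded blindly by a pathologist over the whole section area.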

[7] = Solubility in water or saline; assay type: physicochemical
[8] = system: EphB2; conditions: cited from earlier work
[9] = within normal published parameters

In the case of `CCN1CCN(Cc2ccc(NC(=O)c3ccc(C)c(NC(=O)c4cncc(-c5cccs5)c4)c3)cc2C(F)(F)F)CC1` [ALW-II-41-27], the “daily and ending weight loss” value ([1]; 20.0 mg/kg IP daily for 10 days, vs vehicle) was “no significant changes”, the tolerability ([1]; 20.0 mg/kg IP once a day in mice) was “well tolerated” and the “IL-1β in whole-lung lysates” value [2] was “No significant alterations”. For the same compound, the “IL-6 in whole-lung lysates” value [2] was “No significant alterations”, the “TNF-α in whole-lung lysates” value [2] was “No significant alterations” and the “Col1a1 mRNA expression (ratio to B2M) in lung” value [3] was “no significant differences”. For the same compound, the “Fn mRNA expression (ratio to B2M) in lung” value [3] was “no significant differences”, the “serum chemistry parameters other than creatinine” value [4] was “no significant changes” and the “CBC parameters other than NEU and RBC” value [5] was “no significant differences”. The “neutrophil (NEU) count” value [5, 9] was “significantly higher”, the “red blood cell (RBC) count” value [5, 9] was “significantly higher” and the “histology score (0 normal to 4+), lung, liver, and kidney” value [6] was 0. The “solubility in water or saline” value [7] was “lack of solubility” and the “inhibition of the Ephrin receptor EphB2” value [8] was “shown to inhibit”.
